According to article PMC9933477 (ACS Omega, 2023):
In brackets after ≈: the same amount, converted by molar mass.

What was measured:
[1] = target: T1, RORγt (Homo sapiens, UniProt P51449); test: Cofactor peptide recruitment assay; type: biochemical
T1 sequence (P51449 251-518): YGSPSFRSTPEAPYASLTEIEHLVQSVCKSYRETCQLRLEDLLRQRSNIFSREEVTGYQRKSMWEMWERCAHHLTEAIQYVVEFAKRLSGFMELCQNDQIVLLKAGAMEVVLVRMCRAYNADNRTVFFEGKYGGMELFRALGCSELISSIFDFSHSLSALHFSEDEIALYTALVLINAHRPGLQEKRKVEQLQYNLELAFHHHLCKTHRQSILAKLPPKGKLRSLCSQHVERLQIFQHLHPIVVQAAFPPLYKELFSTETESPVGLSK
How it was run: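 Cell-free AlphaScreen measuring test compound interference with RORγt binding to SRC-1 coactivator peptide. […] Vehicle (DMSO) wells are set as 100% control and wells lacking protein as 0% control.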

[2] = target: T2, GPBAR1 (Homo sapiens, UniProt Q8TDU6); test: Luciferase reporter assay; type: cell-based
T2 sequence (Q8TDU6 1-330): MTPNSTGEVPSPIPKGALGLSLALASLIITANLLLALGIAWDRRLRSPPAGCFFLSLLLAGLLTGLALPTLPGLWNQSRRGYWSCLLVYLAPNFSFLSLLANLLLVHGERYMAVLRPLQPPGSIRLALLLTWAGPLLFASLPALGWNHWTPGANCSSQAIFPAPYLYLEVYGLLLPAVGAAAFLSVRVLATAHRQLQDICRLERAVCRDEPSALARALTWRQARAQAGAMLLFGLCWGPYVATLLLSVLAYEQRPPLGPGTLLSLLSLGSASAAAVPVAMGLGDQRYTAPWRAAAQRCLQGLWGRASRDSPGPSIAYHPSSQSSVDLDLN
How it was run: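 HEK-293T cells transfected with GPBAR1 carry a cAMP-responsive element (CRE) luciferase reporter. Single-point efficacy at 10 μM is scored against TLCA (10 μM) as 100%, as the mean of two experiments ± SD. EC50 comes from concentration-dependent CREB activation in the same transfected cells.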

[3] = system: TNBS-induced colitis; test: Mouse model of TNBS-induced colitis; type: in vivo; settings: 10, 20 or 30 mg/kg/day by gavage
How it was run: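 C57 male mice given TNBS to induce colitis, then vehicle or test compound at 10, 20 or 30 mg/kg/day by gavage, day 0 to day 4. Read-outs: body-weight change, CDAI, colon length, colon weight/length ratio, H&E of colon sections. Colon mRNA by RT-PCR normalised to Gapdh, Tbp and Actb. Mean ± SEM of 5–10 mice/group; p<0.05 vs TNBS or untreated.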

[4] = Metabolic stability in human liver microsomes; type: in vitro ADME; settings: pH 7.4
[5] = Aqueous solubility measurement; type: physicochemical; settings: PBS pH 7.4, pH 7.4, aqueous buffer, kinetic from dmso stock
[6] = system: U937 cells; test: U937 cells activated with LPS plus TNFα, RT-PCR of proinflammatory genes; type: cell-based, human; settings: 1 μM, 24 h, compared to cells exposed only to LPS plus TNFα

With C[C@H](CCCOc1cccc(CO)c1)[C@H]1CC[C@H]2[C@@H]3CC=C4C[C@@H](O)CC[C@]4(C)[C@H]3CC[C@]12C [Compound 7] the IC50 [1] was 0.107 µM, the EC50 [2] was 5.9 µM and the “Damage to the colon (macroscopic analysis and H&E histology)” value ([3]; day 0 to day 4) was “decreased the damage to the colon”. For the same molecule, the “Severity of colitis (percentage of body weight, CDAI)” value ([3]; day 0 to day 4) was “relieved by 7 in a dose-dependent manner”, the “Colon expression of IL-10” value ([3]; RT-PCR of colon) was “strong increase” and the “Colon expression of Rorc, IL-17A, and F” value ([3]; RT-PCR of colon) was “decreased the expression”. It also gave a microsomal CLint at 1 µM [4] of 7 µL/min/mg.
With C[C@H](CCCOc1ccc(C#N)cc1)[C@H]1CC[C@H]2[C@@H]3CC[C@@H]4C[C@H](O)CC[C@]4(C)[C@H]3CC[C@]12C [Compound 17] the solubility at 24 h [5] was 15 µM (≈ 6.96 µg/mL).
For C[C@H](CCCOc1ccc(C#N)cc1)[C@H]1CC[C@H]2[C@@H]3CC=C4C[C@@H](O)CC[C@]4(C)[C@H]3CC[C@]12C [Compound 5], the solubility at 24 h [5] was 10 µM (≈ 4.62 µg/mL).
In the case of C[C@H](CCCOc1ccc(C(=O)O)cc1)[C@H]1CC[C@H]2[C@@H]3CC=C4C[C@@H](O)CC[C@]4(C)[C@H]3CC[C@]12C [Compound 3], the IC50 [1] is reported as 1.19 µM, the “Reduction in the expression of all measured genes (IL-1β, TNFα, IL-6, CD11c)” value [6] is reported as 30–50% and the EC50 [2] is reported as 0.22 µM.
